Measurements as given in ChEMBL document CHEMBL4382246, “Synthesis, biological evaluation, and molecular docking investigation of 3-amidoindoles as potent tubulin polymerization inhibitors” (Eur J Med Chem, 2019).

Key:
T47D = experiment: Cytotoxicity against human T47D cells after 72 hrs by MTT assay; format: functional, cell-based
Summary of the method: (§1)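 Lines kept in RPMI-1640 with 10% FBS. Cells were seeded at 2×10³ per well and allowed to attach for 24 h at 37 °C. Medium was then replaced with medium holding serial dilutions from 100 mM DMSO stocks, with 0.1% DMSO as negative control, for 72 h at 37 °C. […] IC50 was fitted from the concentration series as the mean ± SD of three independent experiments run in duplicate.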

MDA-MB-468 = experiment: Cytotoxicity against human MDA-MB-468 cells after 72 hrs by MTT assay; format: functional, cell-based; conditions: MDA-MB-468, 72 h; summary of the method: as §1
BT-549 [1] = experiment: Cytotoxicity against human BT549 cells after 72 hrs by MTT assay; format: functional, cell-based; conditions: BT-549, 72 h; summary of the method: as §1
Hs-578T = experiment: Cytotoxicity against human Hs578T cells after 72 hrs by MTT assay; format: functional, cell-based; summary of the method: as §1
MDA-MB-231 = experiment: Cytotoxicity against human MDA-MB-231 cells after 72 hrs by MTT assay; format: functional, cell-based; conditions: MDA-MB-231, 72 h; summary of the method: as §1
MCF7 = experiment: Cytotoxicity against human MCF7 cells after 72 hrs by MTT assay; format: functional, cell-based; conditions: MCF7, 72 h; summary of the method: as §1
Tubulin (Sus scrofa) = Tubulin (Sus scrofa) (UniProt P02554+P02550); experiment: Inhibition of pig brain tubulin polymerization at 10 uM by spectrophotometric analysis relative to control
Summary of the method: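 Tubulin polymerization inhibition was measured with compounds at a final concentration of 10 µM.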

BT-549 [2] = experiment: Cell cycle arrest in human BT549 cells assessed as accumulation of cells at G0/G1 phase at 8 uM after 24 hrs by propidium iodide staining-based flow cytometric analysis (reference value: 65.28%); format: functional
BT-549 [3] = experiment: Cell cycle arrest in human BT549 cells assessed as accumulation of cells at G2/M phase at 8 uM after 24 hrs by propidium iodide staining-based flow cytometric analysis (reference value: 8.88%); format: functional
BT-549 [4] = experiment: Cell cycle arrest in human BT549 cells assessed as accumulation of cells at S phase at 8 uM after 24 hrs by propidium iodide staining-based flow cytometric analysis (reference value: 25.84%); format: functional

Chain of Tubulin (Sus scrofa) (P02550 whole entry, looked up): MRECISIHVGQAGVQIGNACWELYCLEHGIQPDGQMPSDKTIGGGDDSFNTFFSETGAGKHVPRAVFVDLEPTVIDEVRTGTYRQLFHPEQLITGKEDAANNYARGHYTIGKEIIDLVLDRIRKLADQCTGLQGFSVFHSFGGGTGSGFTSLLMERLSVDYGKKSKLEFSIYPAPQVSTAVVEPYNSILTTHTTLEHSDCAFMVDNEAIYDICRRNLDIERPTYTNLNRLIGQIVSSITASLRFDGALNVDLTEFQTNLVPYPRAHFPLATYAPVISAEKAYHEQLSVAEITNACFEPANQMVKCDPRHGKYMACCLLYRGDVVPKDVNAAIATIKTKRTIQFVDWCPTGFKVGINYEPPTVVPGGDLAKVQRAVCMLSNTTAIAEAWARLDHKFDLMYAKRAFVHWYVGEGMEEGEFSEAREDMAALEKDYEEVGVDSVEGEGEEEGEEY
Chain of Tubulin (Sus scrofa) (P02554 whole entry, looked up): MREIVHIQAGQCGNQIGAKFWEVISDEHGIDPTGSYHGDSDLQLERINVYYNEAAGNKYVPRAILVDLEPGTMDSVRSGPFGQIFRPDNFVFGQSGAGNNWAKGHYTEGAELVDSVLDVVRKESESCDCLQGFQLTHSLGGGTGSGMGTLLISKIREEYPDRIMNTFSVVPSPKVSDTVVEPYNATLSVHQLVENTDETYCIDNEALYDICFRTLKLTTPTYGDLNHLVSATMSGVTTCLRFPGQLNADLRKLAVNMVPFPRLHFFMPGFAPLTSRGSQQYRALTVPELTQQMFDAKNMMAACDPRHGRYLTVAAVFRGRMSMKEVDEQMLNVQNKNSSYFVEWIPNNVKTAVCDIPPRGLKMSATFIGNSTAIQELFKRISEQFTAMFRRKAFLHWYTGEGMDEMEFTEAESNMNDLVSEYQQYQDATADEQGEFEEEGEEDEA

Compound	IC50 (T47D) [µM]	IC50 (MDA-MB-468) [µM]	IC50 (BT-549 [1]) [µM]	IC50 (Hs-578T) [µM]	IC50 (MDA-MB-231) [µM]	IC50 (MCF7) [µM]	inhibition (Tubulin (Sus scrofa)) [%]	Activity (BT-549 [2]) [%]	Activity (BT-549 [3]) [%]	Activity (BT-549 [4]) [%]
COc1cc(C(=O)Nc2c(C(=O)c3ccc(F)c(F)c3)[nH]c3cc(Cl)ccc23)cc(OC)c1OC	> 100	> 100	51.2	64.6	> 100	10.1	–	–	–	–
COc1cccc(C(=O)c2[nH]c3ccccc3c2NC(=O)c2cc(OC)c(OC)c(OC)c2)c1	53.4	> 100	65.5	9.06	> 100	> 100	–	–	–	–
COc1cc(C(=O)Nc2c(C(=O)c3cccc(Br)c3)[nH]c3cc(Cl)ccc23)cc(OC)c1OC	14.1	20.8	8.42	4.1	26.8	23	25	–	–	–
COc1cc(C(=O)Nc2c(C(=O)c3ccc(-c4ccccc4)cc3)[nH]c3ccccc23)cc(OC)c1OC	> 100	> 100	> 100	22.2	> 100	> 100	–	–	–	–
COc1cc(C(=O)Nc2c(C(=O)c3ccco3)[nH]c3cc(Cl)ccc23)cc(OC)c1OC	> 100	> 100	> 100	> 100	> 100	> 100	–	–	–	–
COc1cc(C(=O)Nc2c(C(=O)c3ccc(C)cc3)[nH]c3cc(C)ccc23)cc(OC)c1OC	40.2	75.1	69.8	43.7	33.4	69.5	–	–	–	–
COc1cc(C(=O)Nc2c(C(=O)c3ccccc3)[nH]c3cc(C)ccc23)cc(OC)c1OC	> 100	> 100	42.3	49.1	16.6	32.7	–	–	–	–
COc1cc(C(=O)Nc2c(C(=O)c3ccc(Br)cc3)[nH]c3ccccc23)cc(OC)c1OC	9.55	7.87	10.3	7.52	6.47	7.14	37	–	–	–
COc1ccc(/C=C\c2cc(OC)c(OC)c(OC)c2)cc1O [COMBRETASTATIN A4]	0.00189	0.00155	0.00171	0.00136	0.00317	0.003	–	8.9	72.9	18.2
COc1ccc(C(=O)c2[nH]c3cc(Cl)ccc3c2NC(=O)c2cc(OC)c(OC)c(OC)c2)cc1	11.1	8.61	11.1	15.9	9.17	17.6	47	–	–	–
COc1ccc(C(=O)c2[nH]c3cc(Cl)ccc3c2NC(=O)c2cc(OC)c(OC)c(OC)c2)cc1O	9.28	23.2	7.48	4.35	22.2	32.6	30	–	–	–
COc1cccc(C(=O)c2[nH]c3cc(Cl)ccc3c2NC(=O)c2cc(OC)c(OC)c(OC)c2)c1	52.4	> 100	> 100	> 100	> 100	> 100	–	–	–	–
COc1cc(C(=O)Nc2c(C(=O)c3cccs3)[nH]c3cc(C)ccc23)cc(OC)c1OC	> 100	> 100	> 100	> 100	> 100	> 100	–	–	–	–
COc1cc(C(=O)Nc2c(C(=O)c3ccccc3)[nH]c3ccccc23)cc(OC)c1OC	> 100	> 100	> 100	> 100	17.2	> 100	–	–	–	–
COc1ccc(C(=O)c2[nH]c3cc(OC)ccc3c2NC(=O)c2cc(OC)c(OC)c(OC)c2)cc1	6.3	26.4	18.2	10.4	48.8	79.3	25	–	–	–
COc1cc(C(=O)Nc2c(C(=O)c3ccc(F)cc3)[nH]c3cc(Cl)ccc23)cc(OC)c1OC	76.2	> 100	35.5	> 100	46.6	61.1	–	–	–	–
COc1ccc2c(NC(=O)c3cc(OC)c(OC)c(OC)c3)c(C(=O)c3ccccc3)[nH]c2c1	> 100	> 100	> 100	> 100	> 100	> 100	–	–	–	–
COc1cc(C(=O)Nc2c(C(=O)c3ccc(Cl)cc3)[nH]c3cc(C)ccc23)cc(OC)c1OC	6.25	4.12	4.81	3.59	3.22	3.85	15	–	–	–
COc1ccc2c(NC(=O)c3cc(OC)c(OC)c(OC)c3)c(C(=O)c3ccc(C)cc3)[nH]c2c1	> 100	> 100	> 100	> 100	> 100	> 100	–	–	–	–
COc1cc(C(=O)Nc2c(C(=O)c3ccc(F)cc3)[nH]c3cc(C)ccc23)cc(OC)c1OC	5.72	6.16	8.66	8.95	5.17	8.89	17	–	–	–
COc1cc(C(=O)Nc2c(C(=O)c3ccccc3)[nH]c3cc(Cl)ccc23)cc(OC)c1OC	45.5	11	26.9	> 100	32.7	51.8	41	–	–	–
COc1cc(C(=O)Nc2c(C(=O)c3ccc(F)cc3)[nH]c3ccccc23)cc(OC)c1OC	60.9	> 100	42.6	> 100	50.8	77.9	–	–	–	–
COc1cc(C(=O)Nc2c(C(=O)c3ccc(C)cc3)[nH]c3ccccc23)cc(OC)c1OC	20.1	14.5	17.1	50.5	12.6	50	–	–	–	–
COc1cc(C(=O)Nc2c(C(=O)c3cccs3)[nH]c3cc(Cl)ccc23)cc(OC)c1OC	31.4	15.3	37.5	49.2	> 100	47.5	–	–	–	–
COc1cc(C(=O)Nc2c(C(=O)c3ccc(-c4ccccc4)cc3)[nH]c3cc(C)ccc23)cc(OC)c1OC	> 100	> 100	> 100	> 100	18.2	> 100	–	–	–	–
COc1cc(C(=O)Nc2c(C(=O)c3cccs3)[nH]c3ccccc23)cc(OC)c1OC	> 100	> 100	> 100	29.6	> 100	> 100	–	–	–	–
COc1ccc(C(=O)c2[nH]c3ccccc3c2NC(=O)c2cc(OC)c(OC)c(OC)c2)cc1	5.56	7.09	10.4	> 100	35	10.7	20	–	–	–
COc1cc(C(=O)Nc2c(C(=O)c3ccc4ccccc4c3)[nH]c3cc(C)ccc23)cc(OC)c1OC	> 100	> 100	39.8	53.3	> 100	> 100	–	–	–	–
COc1cc(C(=O)Nc2c(C(=O)c3ccc(C)cc3)[nH]c3cc(Cl)ccc23)cc(OC)c1OC	16.6	5.79	25.1	14.2	33.6	34.3	36	–	–	–
